Common to all, as to assay type: functional
In assay [1] the test system is Rattus norvegicus. In words: Antihyperlipidemic activity in Triton-induced hyperlipidemic rat model assessed as serum total cholesterol level at 75 mg/kg, po administered for 2 days through gastric intubation immediately and 20 hrs after triton challenge measured after 4 hrs of last dose. In short, it runs like this:
(§1)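 Male Charles Foster albino rats (200–250 g), fasted 24 h, given Triton 400 mg/kg ip in saline. Compound given orally by gastric intubation right after Triton and again 20 h later. Killed by decapitation 4 h after the second dose. Serum separated and stored at −20°. Total cholesterol by Abell method, triglycerides by Gottfried–Rosenberg, total lipid by Frings–Dunn. Mean ± SEM, n=6, Student's t-test versus control.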

The subject of assay [2] is Rattus norvegicus. The assay is described as follows: Antihyperlipidemic activity in diet-induced hyperlipidemic rat model assessed as serum VLDLC level at 40 mg/kg, po administered once daily in morning through gastric intubation for 14 days measured after 4 hrs of last dose. An outline of the steps: (§2)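 Male Charles Foster albino rats (200–250 g) fed a hyperlipidemic diet. Compound suspended in 5% EtOH/saline, given by gastric intubation each morning for 14 days; controls got vehicle. Killed 4 h after the last dose, serum taken by cardiac puncture. TC by Abell method, TG by Gottfried–Rosenberg, HDL-C by kit. LDL-C and VLDL-C by Friedewald calculation. Atherogenic index = (TC−HDL-C)/HDL-C. Mean ± SEM, n=6, t-test.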

Assay [3] concerns Rattus norvegicus. In words: Antihyperlipidemic activity in Triton-induced hyperlipidemic rat model assessed as serum triglyceride level at 75 mg/kg, po administered for 2 days through gastric intubation immediately and 20 hrs after triton challenge measured after 4 hrs of last dose. An outline of the steps: as §1
Assay [4] has as its system Rattus norvegicus. In words: Antihyperlipidemic activity in diet-induced hyperlipidemic rat model assessed as serum HDLC level at 40 mg/kg, po administered once daily in morning through gastric intubation for 14 days measured after 4 hrs of last dose. An outline of the steps: as §2
Assay [5] relates to Rattus norvegicus. The assay is described as follows: Antihyperlipidemic activity in diet-induced hyperlipidemic rat model assessed as ratio of HDLC to serum total cholesterol level at 40 mg/kg, po administered once daily in morning through gastric intubation for 14 days measured after 4 hrs of last dose.
In assay [6] the test system is Rattus norvegicus. In words: Antihyperlipidemic activity in diet-induced hyperlipidemic rat model assessed as serum triglyceride level at 40 mg/kg, po administered once daily in morning through gastric intubation for 14 days measured after 4 hrs of last dose. An outline of the steps: as §2
The test system of assay [7] is Rattus norvegicus. In words: Antihyperlipidemic activity in diet-induced hyperlipidemic rat model assessed as serum LDLC level at 40 mg/kg, po administered once daily in morning through gastric intubation for 14 days measured after 4 hrs of last dose. An outline of the steps: as §2
Assay [8] deals with Rattus norvegicus. In words: Antihyperlipidemic activity in diet-induced hyperlipidemic rat model assessed as atherogenic index at 40 mg/kg, po administered once daily in morning through gastric intubation for 14 days measured after 4 hrs of last dose. An outline of the steps: as §2
Assay [9] relates to Rattus norvegicus. In words: Antihyperlipidemic activity in Triton-induced hyperlipidemic rat model assessed as serum total lipid level at 75 mg/kg, po administered for 2 days through gastric intubation immediately and 20 hrs after triton challenge measured after 4 hrs of last dose. In short, it runs like this: as §1
The test system of assay [10] is Rattus norvegicus. In words: Antihyperlipidemic activity in diet-induced hyperlipidemic rat model assessed as serum total cholesterol level at 40 mg/kg, po administered once daily in morning through gastric intubation for 14 days measured after 4 hrs of last dose. In short, it runs like this:
as §2

As to `O=C1C[C@@H](c2ccc(O)cc2)Oc2cc(O)ccc21` [LIQUIRTIGENIN], the Activity with Rattus norvegicus [1] came out at 406.7 mg%; with Rattus norvegicus [2], 39.6 mg/dL; in the assay on Rattus norvegicus [3] it was 572.9 mg%; with Rattus norvegicus [4], 38.01 mg/dL; in the assay on Rattus norvegicus [6], 198.1 mg/dL; in the assay on Rattus norvegicus [7] it was 245.7 mg/dL. In addition, the Activity in the assay with Rattus norvegicus [9] was found to be 837.3 mg%; with Rattus norvegicus [10], 323.2 mg/dL. Besides, the Ratio in the assay with Rattus norvegicus [5] was 0.11. Also, the AI in the assay on Rattus norvegicus [8] is 7.5.
In the case of `COc1cc(O)cc2c1C(=O)C(O)(Cc1ccc(O)cc1)O2` (stereo unspecified) [CARPUSIN], the Activity worked out at 41.1 mg/dL in the assay with Rattus norvegicus [2]; 32 mg/dL with Rattus norvegicus [4]; 190 mg/dL with Rattus norvegicus [6]; 292.8 mg/dL in the assay with Rattus norvegicus [7]; 350.6 mg/dL in the assay with Rattus norvegicus [10]. The Ratio in the assay on Rattus norvegicus [5] is on record as 0.09.

Values taken from ChEMBL document CHEMBL1148174, “Antihyperlipidemic effect of flavonoids from Pterocarpus marsupium” (1993).
